Data: ChEMBL document CHEMBL1144020, “Development of prodrug 4-chloro-3-(5-methyl-3-{[4-(2-pyrrolidin-1-ylethoxy)phenyl]amino}-1,2,4-benzotriazin-7-yl)phenyl benzoate (TG100801): a topically administered therapeutic candidate in clinical trials for the treatment of age-related macular degeneration” (J Med Chem, 2008)
pIC50: −log10 of the molar value.

Assays:
[1] = target: Tyrosine-protein kinase Yes (Homo sapiens, UniProt P07947); assay: Inhibition of YES
Mus musculus [2] = organism: Mus musculus; assay: Cmax in C57BL/6 mouse choroid/sclera assessed as 4-chloro-3-{5-methyl-3-[4-(2-pyrrolidin-1-yl-ethoxy)phenylamino]benzo[1,2,4]triazin-7-yl}phenol at 172 nM instilled per eye; type: ADME, organism-based; set-up: dose 172 nM, route ophthalmic; conditions: in vivo, topical_or_ocular, 0.172 µM
Procedure, shortened: (§1)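 Male C57BL/6 mice got one 10 µL eye drop of prodrug (100 µg, 172 nmol per eye). Composite sampling at 0.5, 1, 3, 7 and 24 h post-instillation. Cornea, retina and pooled sclera/choroid were collected, with plasma at euthanasia. Tissues were homogenized in RIPA and extracted with acetonitrile. Prodrug and parent were measured by LC/MS/MS against matrix standards; AUC by linear trapezoidal rule on means.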

[3] = Tmax in C57BL/6 mouse retina at 172 nM instilled per eye; type: ADME, organism-based; conditions: topical or ocular, 172 nM per eye; procedure, shortened: as §1
Mus musculus [4] = assay: Reduction of bruch's membrane rupture in laser-induced choroidoal neovascularization in mouse administered topically at 1.83% w/v after 14 days relative to control; type: functional; set-up: scale not given: the % may be the effect or the level left
Procedure, shortened: (§2)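 Laser rupture of Bruch's membrane in female C57BL/6J mice aged 4–5 weeks, ketamine-anesthetized; only bubble-forming burns were counted. Eight mice/group got one 10 µL drop of vehicle, 0.61% or 1.83% w/v prodrug t.i.d., 4 h apart, with the fellow eye untreated; a fourth group had no treatment. On day 14, mice were perfused with fluorescein-dextran and CNV area was measured on choroidal flatmounts. Linear mixed model with Dunnett adjustment.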

[5] = AUC (0 to 24 hrs) in C57BL/6 mouse retina at 172 nM instilled per eye; type: ADME, organism-based; set-up: dose 172 nM, time < 24 hr, route ophthalmic; conditions: topical or ocular, 172 nM per eye; procedure, shortened: as §1
[6] = Stability in Dutch-belted rabbit eye assessed as hydrolysis rate; type: ADME, tissue-based, Oryctolagus cuniculus
Procedure, shortened: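 Two Dutch-Belted rabbit eyeballs were homogenized in 1× RIPA buffer. Prodrug (from 1 mg/mL DMSO stock) was added to a final 5 µg/mL and kept at 37 °C, sampled at 0, 0.25, 1, 2 and 6 h. Controls were prodrug in RIPA buffer for 120 min at 37 °C. Supernatants were analyzed by LC/MS/MS for prodrug and released parent phenol.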

[7] = Cmax in C57BL/6 mouse choroid/sclera at 172 nM instilled per eye; type: ADME, organism-based; set-up: dose 172 nM, route ophthalmic; conditions: topical or ocular, 172 nM per eye; procedure, shortened: as §1
Mus musculus [8] = organism: Mus musculus; assay: Tmax in C57BL/6 mouse retina assessed as 4-chloro-3-{5-methyl-3-[4-(2-pyrrolidin-1-yl-ethoxy)phenylamino]benzo[1,2,4]triazin-7-yl}phenol at 172 nM instilled per eye; type: ADME, organism-based; conditions: in vivo, topical_or_ocular, 0.172 µM; procedure, shortened: as §1
Mus musculus [9] = assay: Reduction of VEGF-induced retinal leak in BALB/c mouse administered topically at 210 nM q.d; type: functional; set-up: scale not given: the % may be the effect or the level left
Mus musculus [10] = organism: Mus musculus; assay: Tmax in C57BL/6 mouse choroid/sclera assessed as 4-chloro-3-{5-methyl-3-[4-(2-pyrrolidin-1-yl-ethoxy)phenylamino]benzo[1,2,4]triazin-7-yl}phenol at 172 nM instilled per eye; type: ADME, organism-based; conditions: in vivo, topical_or_ocular, 0.172 µM; procedure, shortened: as §1
[11] = Plasma concentration in C57BL/6 mouse after 24 hrs; type: ADME, organism-based
[12] = AUC (0 to 24 hrs) in C57BL/6 mouse choroid/sclera at 172 nM instilled per eye; type: ADME, organism-based; set-up: dose 172 nM, time < 24 hr, route ophthalmic; conditions: topical or ocular, 172 nM per eye; procedure, shortened: as §1
[13] = target: Vascular endothelial growth factor receptor 2 (Homo sapiens, UniProt P35968); assay: Inhibition of VEGFR2
Chain of Vascular endothelial growth factor receptor 2 (P35968 whole entry): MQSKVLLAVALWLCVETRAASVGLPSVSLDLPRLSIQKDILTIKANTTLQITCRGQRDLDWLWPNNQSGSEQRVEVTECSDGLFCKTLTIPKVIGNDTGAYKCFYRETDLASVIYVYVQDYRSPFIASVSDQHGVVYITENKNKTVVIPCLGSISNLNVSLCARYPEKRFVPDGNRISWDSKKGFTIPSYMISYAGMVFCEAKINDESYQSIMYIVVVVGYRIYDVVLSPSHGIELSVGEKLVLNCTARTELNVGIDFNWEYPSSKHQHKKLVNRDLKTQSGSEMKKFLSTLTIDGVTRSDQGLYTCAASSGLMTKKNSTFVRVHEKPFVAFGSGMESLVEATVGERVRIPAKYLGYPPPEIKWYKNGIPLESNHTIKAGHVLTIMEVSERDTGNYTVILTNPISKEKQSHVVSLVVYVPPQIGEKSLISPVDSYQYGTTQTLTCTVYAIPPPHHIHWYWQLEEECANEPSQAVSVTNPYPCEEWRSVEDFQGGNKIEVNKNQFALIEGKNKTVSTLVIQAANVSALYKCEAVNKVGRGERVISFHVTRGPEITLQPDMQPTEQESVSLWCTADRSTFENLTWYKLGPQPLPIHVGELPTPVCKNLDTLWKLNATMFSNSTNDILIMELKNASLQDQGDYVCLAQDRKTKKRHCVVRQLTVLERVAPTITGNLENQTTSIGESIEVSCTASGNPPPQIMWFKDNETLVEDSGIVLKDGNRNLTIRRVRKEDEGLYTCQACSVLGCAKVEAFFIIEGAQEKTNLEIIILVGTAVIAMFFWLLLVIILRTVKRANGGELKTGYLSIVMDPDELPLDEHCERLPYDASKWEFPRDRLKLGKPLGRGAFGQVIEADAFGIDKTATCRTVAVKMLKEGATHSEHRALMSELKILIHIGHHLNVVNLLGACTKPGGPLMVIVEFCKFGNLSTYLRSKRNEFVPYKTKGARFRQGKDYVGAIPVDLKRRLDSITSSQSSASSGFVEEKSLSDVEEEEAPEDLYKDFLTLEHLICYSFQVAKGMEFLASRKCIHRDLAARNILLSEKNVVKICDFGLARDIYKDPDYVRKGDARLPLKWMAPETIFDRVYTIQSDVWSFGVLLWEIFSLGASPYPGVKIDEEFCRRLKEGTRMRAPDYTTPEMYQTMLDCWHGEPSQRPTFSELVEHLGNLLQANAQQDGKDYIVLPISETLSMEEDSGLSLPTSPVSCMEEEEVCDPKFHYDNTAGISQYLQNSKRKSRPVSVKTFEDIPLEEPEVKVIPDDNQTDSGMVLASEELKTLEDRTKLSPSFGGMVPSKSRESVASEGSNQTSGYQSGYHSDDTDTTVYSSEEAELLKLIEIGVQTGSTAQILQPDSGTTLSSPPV

[14] = Cmax in C57BL/6 mouse cornea at 172 nM instilled per eye; type: ADME, organism-based; set-up: dose 172 nM, route ophthalmic; conditions: topical or ocular, 172 nM per eye; procedure, shortened: as §1
Mus musculus [15] = organism: Mus musculus; assay: Cmax in C57BL/6 mouse retina assessed as 4-chloro-3-{5-methyl-3-[4-(2-pyrrolidin-1-yl-ethoxy)phenylamino]benzo[1,2,4]triazin-7-yl}phenol at 172 nM instilled per eye; type: ADME, organism-based; set-up: dose 172 nM, route ophthalmic; conditions: in vivo, topical_or_ocular, 0.172 µM; procedure, shortened: as §1
Mus musculus [16] = organism: Mus musculus; assay: AUC (0 to 24 hrs) in C57BL/6 mouse choroid/sclera assessed as 4-chloro-3-{5-methyl-3-[4-(2-pyrrolidin-1-yl-ethoxy)phenylamino]benzo[1,2,4]triazin-7-yl}phenol at 172 nM instilled per eye; type: ADME, organism-based; set-up: dose 172 nM, time < 24 hr, route ophthalmic; conditions: in vivo, topical_or_ocular, 0.172 µM; procedure, shortened: as §1
[17] = target: Proto-oncogene tyrosine-protein kinase Src (Homo sapiens, UniProt P12931); assay: Inhibition of Src
Chain of Proto-oncogene tyrosine-protein kinase Src (P12931 2-536 limits assumed): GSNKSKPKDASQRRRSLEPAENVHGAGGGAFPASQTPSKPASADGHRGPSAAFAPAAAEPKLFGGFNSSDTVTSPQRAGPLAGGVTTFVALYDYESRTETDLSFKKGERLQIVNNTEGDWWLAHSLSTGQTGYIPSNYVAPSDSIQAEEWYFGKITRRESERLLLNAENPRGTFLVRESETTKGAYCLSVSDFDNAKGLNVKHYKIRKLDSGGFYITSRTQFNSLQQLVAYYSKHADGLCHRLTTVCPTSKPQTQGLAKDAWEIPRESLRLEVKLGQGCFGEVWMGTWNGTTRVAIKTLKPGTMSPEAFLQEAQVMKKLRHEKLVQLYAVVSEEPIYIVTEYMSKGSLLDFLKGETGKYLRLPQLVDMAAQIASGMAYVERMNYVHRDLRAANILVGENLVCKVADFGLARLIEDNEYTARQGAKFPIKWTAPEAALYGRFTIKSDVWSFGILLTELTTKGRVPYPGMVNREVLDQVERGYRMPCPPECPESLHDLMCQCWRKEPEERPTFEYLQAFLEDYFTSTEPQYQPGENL

Mus musculus [18] = organism: Mus musculus; assay: Cmax in C57BL/6 mouse plasma assessed as 4-chloro-3-{5-methyl-3-[4-(2-pyrrolidin-1-yl-ethoxy)phenylamino]benzo[1,2,4]triazin-7-yl}phenol at 172 nM instilled per eye; type: ADME, organism-based; set-up: dose 172 nM, route ophthalmic; conditions: in vivo, topical_or_ocular, 0.172 µM; procedure, shortened: as §1
Mus musculus [19] = organism: Mus musculus; assay: AUC (0 to 24 hrs) in C57BL/6 mouse cornea assessed as 4-chloro-3-{5-methyl-3-[4-(2-pyrrolidin-1-yl-ethoxy)phenylamino]benzo[1,2,4]triazin-7-yl}phenol at 172 nM instilled per eye; type: ADME, organism-based; set-up: time < 24 hr, dose 172 nM, route ophthalmic; conditions: in vivo, topical_or_ocular, 0.172 µM; procedure, shortened: as §1
[20] = Stability at 120 degC after 1 hr; type: physicochemical; conditions: read-out: Stability
Procedure, shortened: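 Prodrugs at 0.5% in 0.5% HPMC/5% dextrose, pH 6.7, in closed vials, autoclaved at 120 °C for 1 h. After cooling, percent remaining was assessed by reverse-phase HPLC with diode-array and ELSD detection.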

Mus musculus [21] = organism: Mus musculus; assay: Cmax in C57BL/6 mouse cornea assessed as 4-chloro-3-{5-methyl-3-[4-(2-pyrrolidin-1-yl-ethoxy)phenylamino]benzo[1,2,4]triazin-7-yl}phenol at 172 nM instilled per eye; type: ADME, organism-based; set-up: dose 172 nM, route ophthalmic; conditions: in vivo, topical_or_ocular, 0.172 µM; procedure, shortened: as §1
Mus musculus [22] = organism: Mus musculus; assay: Tmax in C57BL/6 mouse plasma assessed as 4-chloro-3-{5-methyl-3-[4-(2-pyrrolidin-1-yl-ethoxy)phenylamino]benzo[1,2,4]triazin-7-yl}phenol at 172 nM instilled per eye; type: ADME, organism-based; conditions: in vivo, topical_or_ocular, 0.172 µM; procedure, shortened: as §1
Mus musculus [23] = organism: Mus musculus; assay: AUC (0 to 24 hrs) in C57BL/6 mouse retina assessed as 4-chloro-3-{5-methyl-3-[4-(2-pyrrolidin-1-yl-ethoxy)phenylamino]benzo[1,2,4]triazin-7-yl}phenol at 172 nM instilled per eye; type: ADME, organism-based; set-up: time < 24 hr, dose 172 nM, route ophthalmic; conditions: in vivo, topical_or_ocular, 0.172 µM; procedure, shortened: as §1
Mus musculus [24] = organism: Mus musculus; assay: Tmax in C57BL/6 mouse cornea assessed as 4-chloro-3-{5-methyl-3-[4-(2-pyrrolidin-1-yl-ethoxy)phenylamino]benzo[1,2,4]triazin-7-yl}phenol at 172 nM instilled per eye; type: ADME, organism-based; conditions: in vivo, topical_or_ocular, 0.172 µM; procedure, shortened: as §1
[25] = AUC (0 to 24 hrs) in C57BL/6 mouse cornea at 172 nM instilled per eye; type: ADME, organism-based; set-up: time < 24 hr, dose 172 nM, route ophthalmic; conditions: topical or ocular, 172 nM per eye; procedure, shortened: as §1
[26] = Tmax in C57BL/6 mouse choroid/sclera at 172 nM instilled per eye; type: ADME, organism-based; conditions: topical or ocular, 172 nM per eye; procedure, shortened: as §1
Mus musculus [27] = assay: Reduction of bruch's membrane rupture in laser-induced choroidoal neovascularization in mouse administered topically at 0.61% w/v after 14 days relative to control; type: functional; set-up: scale not given: the % may be the effect or the level left; procedure, shortened: as §2
[28] = Cmax in C57BL/6 mouse retina at 172 nM instilled per eye; type: ADME, organism-based; set-up: dose 172 nM, route ophthalmic; conditions: topical or ocular, 172 nM per eye; procedure, shortened: as §1
[29] = Tmax in C57BL/6 mouse cornea at 172 nM instilled per eye; type: ADME, organism-based; conditions: topical or ocular, 172 nM per eye; procedure, shortened: as §1

Chain of Tyrosine-protein kinase Yes (P07947 whole entry): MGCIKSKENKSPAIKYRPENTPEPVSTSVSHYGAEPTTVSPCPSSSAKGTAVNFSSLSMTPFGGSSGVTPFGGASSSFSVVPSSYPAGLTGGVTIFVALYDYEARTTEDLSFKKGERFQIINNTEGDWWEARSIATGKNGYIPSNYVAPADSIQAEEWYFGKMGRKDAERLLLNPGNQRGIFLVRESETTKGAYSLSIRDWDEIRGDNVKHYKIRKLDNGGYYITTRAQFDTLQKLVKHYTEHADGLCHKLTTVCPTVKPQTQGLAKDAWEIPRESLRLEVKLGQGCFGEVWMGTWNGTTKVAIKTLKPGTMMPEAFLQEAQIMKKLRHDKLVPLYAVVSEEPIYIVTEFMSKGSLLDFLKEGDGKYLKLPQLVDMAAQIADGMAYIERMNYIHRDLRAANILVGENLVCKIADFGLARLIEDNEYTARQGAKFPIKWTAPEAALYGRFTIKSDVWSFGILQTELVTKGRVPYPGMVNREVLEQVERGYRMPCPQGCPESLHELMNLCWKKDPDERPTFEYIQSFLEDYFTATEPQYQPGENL

Cc1cc(-c2cc(OC(=O)c3ccccc3)ccc2Cl)cc2nnc(Nc3ccc(OCCN4CCCC4)cc3)nc12 [TG100-801]
pIC50 [1]: ≤ 5.60
Cmax (Mus musculus [2]): 29 µM
Tmax at 0.172 µM [3]: 24 h
Activity (Mus musculus [4]): 35%
AUC(0-t) at 24 h, 0.172 µM [5]: 63000 ng·h/mL
Stability [6]: 288 ng/mL/h
Cmax at 0.172 µM [7]: 27 µM
Tmax (Mus musculus [8]): 24 h
Activity (Mus musculus [9]): 100%
Tmax (Mus musculus [10]): 24 h
concentration at 24 h [11]: < 1 ng/mL
AUC(0-t) at 24 h, 0.172 µM [12]: 430 µg·h/mL
pIC50 [13]: ≤ 5.00
Cmax at 0.172 µM [14]: 3.7 µM
Cmax (Mus musculus [15]): 2400 nM
AUC (Mus musculus [16]): 540 µg·h/mL
pIC50 [17]: ≤ 5.00
Cmax (Mus musculus [18]): 5 nM
AUC (Mus musculus [19]): 670 µg·h/mL
remaining at 1 h [20]: > 90%
Cmax (Mus musculus [21]): 33 µM
Tmax (Mus musculus [22]): 24 h
AUC (Mus musculus [23]): 35 µg·h/mL
Tmax (Mus musculus [24]): 7 h
AUC(0-t) at 24 h, 0.172 µM [25]: 55000 ng·h/mL
Tmax at 0.172 µM [26]: 24 h
Activity (Mus musculus [27]): 46%
Cmax at 0.172 µM [28]: 5.3 µM
Tmax at 0.172 µM [29]: 24 h

CC(=O)Oc1ccc(Cl)c(-c2cc(C)c3nc(Nc4ccc(OCCN5CCCC5)cc4)nnc3c2)c1
remaining at 1 h [20]: < 20%
